Results: ChEMBL document CHEMBL1126902, “Synthesis, chemical reactivity, and antitumor evaluation of congeners of carmethizole hydrochloride, an experimental "acylated vinylogous carbinolamine" tumor inhibitor” (J Med Chem, 1993)

Experiments:
[1] = Percent increase in life span of dying mice tested in vivo at 82 mg/kg against ip implanted LOX amelanotic melanoma in mice (60-day survivors); format: functional; conditions: Mus musculus, 1440 h, route intraperitoneal
Outline: (§1)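 Nude CD2F1 female mice were implanted ip with ascitic fluid containing ca. 1.7×10^6 LOX amelanotic melanoma cells. Drug was given ip on days 1, 5 and 9, starting 24 h after implantation, and dosed by exact body weight. Solutions or suspensions were made fresh daily in saline plus Tween 80. %ILS was calculated from the median day of death of dying mice versus controls, excluding 60-day survivors.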

[2] = Change in tumor cell population in ip implanted LOX amelanotic melanoma in mice after administration of compound at 164 mg/kg; format: functional, Mus musculus; conditions: route intraperitoneal
Outline: (§2)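 Female CD2F1 mice were implanted ip with ascitic fluid holding ca. 1.7×10^6 LOX cells. Dosing was ip on days 1, 5 and 9, starting 24 h after implantation, by exact body weight, as a solution or suspension in saline plus Tween 80, freshly prepared daily. KE is the net log change in viable tumor cells from start to end of treatment. Bracketed KE assumes Poisson survival, with 60-day survivors tumor-free.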

[3] = Change in tumor cell population in ip implanted LOX amelanotic melanoma in mice after administration of compound at 82 mg/kg; format: functional, Mus musculus; conditions: route intraperitoneal; outline: as §2
[4] = Percent increase in life span of dying mice tested in vivo at 328 mg/kg against ip implanted LOX amelanotic melanoma in mice (60-day survivors); format: functional; conditions: Mus musculus, 1440 h, route intraperitoneal
Outline: (§3)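 Female CD2F1 mice implanted ip with ascitic fluid carrying ca. 1.7×10^6 LOX amelanotic melanoma cells. Drug given ip on days 1, 5 and 9, starting 24 h after implant, dosed by exact body weight; solutions or suspensions made fresh daily. %ILS is from the median day of death of dying mice versus controls, excluding 60-day survivors.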

[5] = Percent increase in life span of dying mice tested in vivo at 41 mg/kg against ip implanted LOX amelanotic melanoma in mice (60-day survivors); format: functional; conditions: Mus musculus, 1440 h, route intraperitoneal; outline: as §3
[6] = Percent increase in life span of dying mice tested in vivo at 164 mg/kg against ip implanted LOX amelanotic melanoma in mice (60-day survivors); format: functional; conditions: Mus musculus, 1440 h, route intraperitoneal; outline: as §3
Mus musculus = experiment: Change in tumor cell population in ip implanted LOX amelanotic melanoma in mice after administration of compound at 328 mg/kg; toxic; format: functional, organism-based; parameters: dose 328 mg/kg; outline: as §2
[7] = Change in tumor cell population in ip implanted LOX amelanotic melanoma in mice after administration of compound at 41 mg/kg; format: functional, Mus musculus; conditions: route intraperitoneal; outline: as §2
P388 [8] = experiment: Change in tumor cell population in ip implanted P388 Leukemia in mice after administration of compound at 20.5 mg/kg; format: functional, Mus musculus; conditions: route intraperitoneal
Outline: (§4)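 Female Portage-CD2F1 mice were inoculated ip with ascitic fluid holding ca. 5.2×10^6 P388 cells. Dosing was ip on days 1-5, starting 24 h after inoculation, by average body weight, as a solution or suspension in saline plus Tween 80. KE is the net log change in viable tumor cell population from start to end of the treatment period.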

P388 [9] = experiment: Change in tumor cell population in ip implanted P388 Leukemia in mice after administration of compound at 41 mg/kg; format: functional, Mus musculus; conditions: route intraperitoneal; outline: as §4
P388 [10] = experiment: Change in tumor cell population in ip implanted P388 Leukemia in mice after administration of compound at 82 mg/kg; format: functional, Mus musculus; conditions: route intraperitoneal
Outline: (§5)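 P388 leukemia: ascitic fluid with ca. 5.2×10^6 cells inoculated ip into Portage-CD₂F₁ female mice. Drug given ip on days 1-5, starting 24 h after inoculation, dosed by average body weight. Vehicle was saline plus Tween 80, as a solution or suspension. KE = net log change in viable tumor cells from start to end of treatment.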

P388 [11] = experiment: Percent increase in life span of dying mice tested in vivo at 41 mg/kg against ip implanted P388 Leukemia in mice; format: functional; conditions: Mus musculus, route intraperitoneal
Outline: (§6)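 Portage-CD2F1 female mice inoculated ip with ascitic fluid carrying ca. 5.2×10^6 P388 leukemia cells. Drug given ip daily on days 1-5, starting 24 h after inoculation, dosed by average body weight. %ILS is from the median day of death of dying mice versus controls.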

P388 [12] = experiment: Percent increase in life span of dying mice tested in vivo at 82 mg/kg against ip implanted P388 Leukemia in mice; format: functional; conditions: Mus musculus, route intraperitoneal
Outline: (§7)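 Portage-CD2F1 female mice were inoculated ip with ascitic fluid containing ca. 5.2×10^6 P388 leukemia cells. Drug was given ip daily on days 1-5, starting 24 h after inoculation, and dosed by average body weight. %ILS was calculated from the median day of death of dying mice versus controls.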

P388 [13] = experiment: Change in tumor cell population in ip implanted P388 Leukemia in mice after administration of compound at 164 mg/kg; format: functional, Mus musculus; conditions: route intraperitoneal; outline: as §4
P388 [14] = experiment: Percent increase in life span of dying mice tested in vivo at 164 mg/kg against ip implanted P388 Leukemia in mice; format: functional; conditions: Mus musculus, route intraperitoneal; outline: as §6
P388 [15] = experiment: Percent increase in life span of dying mice tested in vivo at 20.5 mg/kg against ip implanted P388 Leukemia in mice; format: functional; conditions: Mus musculus, route intraperitoneal; outline: as §6
A549 = experiment: Concentration required to inhibit tumor growth in A549, human lung carcinoma (NSCLC) cell line; format: functional, cell-based
Outline: (§8)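 Cells grown in RPMI 1640 with 5% fetal calf serum, 5% NuSerum IV and 20 mM HEPES, seeded and allowed to adhere overnight. Compound dissolved in RPMI-1640 plus HEPES and tested over a 5 log range (10 concentrations) for 72 h. Read-out by sulforhodamine B assay. Median-effect dose derived by nonlinear regression of the concentration-effect curve.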

HT-29 = experiment: Concentration required to inhibit tumor growth in HT29, human colon adenocarcinoma cell line; format: functional, cell-based; conditions: Homo sapiens, HT-29; outline: as §8
[16] = Percent increase in life span of dying mice tested in vivo at 47 mg/kg against ip implanted LOX amelanotic melanoma in mice (60-day survivors); format: functional; conditions: Mus musculus, 1440 h, route intraperitoneal; outline: as §3
[17] = Percent increase in life span of dying mice tested in vivo at 94 mg/kg against ip implanted LOX amelanotic melanoma in mice (60-day survivors); format: functional; conditions: Mus musculus, 1440 h, route intraperitoneal; outline: as §1
[18] = Change in tumor cell population in ip implanted LOX amelanotic melanoma in mice after administration of compound at 94 mg/kg; format: functional, Mus musculus; conditions: route intraperitoneal; outline: as §2
[19] = Change in tumor cell population in ip implanted LOX amelanotic melanoma in mice after administration of compound at 188 mg/kg; format: functional, Mus musculus; conditions: route intraperitoneal; outline: as §2
[20] = Change in tumor cell population in ip implanted LOX amelanotic melanoma in mice after administration of compound at 23.5 mg/kg; format: functional, Mus musculus; conditions: route intraperitoneal; outline: as §2
[21] = Change in tumor cell population in ip implanted LOX amelanotic melanoma in mice after administration of compound at 47 mg/kg; format: functional, Mus musculus; conditions: route intraperitoneal; outline: as §2
[22] = Percent increase in life span of dying mice tested in vivo at 23.5 mg/kg against ip implanted LOX amelanotic melanoma in mice (60-day survivors); format: functional; conditions: Mus musculus, 1440 h, route intraperitoneal; outline: as §3
[23] = Percent increase in life span of dying mice tested in vivo at 188 mg/kg against ip implanted LOX amelanotic melanoma in mice (60-day survivors); format: functional; conditions: Mus musculus, 1440 h, route intraperitoneal; outline: as §3
[24] = Concentration required to inhibit tumor growth in […], human breast adenocarcinoma cell line; format: functional; outline: as §8
P388 [25] = experiment: Change in tumor cell population in ip implanted P388 Leukemia in mice after administration of compound at 23.5 mg/kg; format: functional, Mus musculus; conditions: route intraperitoneal; outline: as §4
P388 [26] = experiment: Change in tumor cell population in ip implanted P388 Leukemia in mice after administration of compound at 47 mg/kg; format: functional, Mus musculus; conditions: route intraperitoneal; outline: as §5
P388 [27] = experiment: Change in tumor cell population in ip implanted P388 Leukemia in mice after administration of compound at 94 mg/kg; format: functional, Mus musculus; conditions: route intraperitoneal; outline: as §5
P388 [28] = experiment: Percent increase in life span of dying mice tested in vivo at 23.5 mg/kg against ip implanted P388 Leukemia in mice; format: functional; conditions: Mus musculus, route intraperitoneal; outline: as §6
P388 [29] = experiment: Percent increase in life span of dying mice tested in vivo at 47 mg/kg against ip implanted P388 Leukemia in mice; format: functional; conditions: Mus musculus, route intraperitoneal; outline: as §6
P388 [30] = experiment: Percent increase in life span of dying mice tested in vivo at 94 mg/kg against ip implanted P388 Leukemia in mice; format: functional; conditions: Mus musculus, route intraperitoneal; outline: as §7
P388 [31] = experiment: Change in tumor cell population in ip implanted P388 Leukemia in mice after administration of compound at 11.8 mg/kg; format: functional, Mus musculus; conditions: route intraperitoneal; outline: as §4
P388 [32] = experiment: Percent increase in life span of dying mice tested in vivo at 11.8 mg/kg against ip implanted P388 Leukemia in mice; format: functional; conditions: Mus musculus, route intraperitoneal; outline: as §6
[33] = Concentration required to inhibit tumor growth in PSN-1, human pancreatic carcinoma cell line; format: functional
Outline: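 PSN-1 pancreatic carcinoma cells exposed to compound dissolved in RPMI-1640 plus HEPES at its maximum soluble concentration for 72 h. Read-out by sulforhodamine B colorimetric assay.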

L1210 (Mus musculus) = experiment: Concentration required to inhibit tumor growth in L1210, murine lymphocytic leukemia cell line

| SMILES | ILS at 47 mg/kg [16] [%] | ILS at 94 mg/kg [17] [%] | KE [18] | KE [19] | KE [20] | KE [21] | ILS at 23.5 mg/kg [22] [%] | ILS at 188 mg/kg [23] [%] | KE (P388 [25]) | KE (P388 [26]) | KE (P388 [27]) | ILS at 23.5 mg/kg (P388 [28]) [%] | ILS at 47 mg/kg (P388 [29]) [%] | ILS at 94 mg/kg (P388 [30]) [%] | KE (P388 [31]) | ILS at 11.8 mg/kg (P388 [32]) [%] | other results |
| --- | --- | --- | --- | --- | --- | --- | --- | --- | --- | --- | --- | --- | --- | --- | --- | --- | --- |
| CNC(=O)OCc1nc(SSc2nc(COC(=O)NC)c(COC(=O)NC)n2C)n(C)c1COC(=O)NC | – | – | – | – | – | – | – | – | – | – | – | – | – | – | – | – | ILS at 82 mg/kg [1]: -5%; KE [2]: 1.8; KE [3]: 1.8; ILS at 328 mg/kg [4]: -69%; ILS at 41 mg/kg [5]: 3%; ILS at 164 mg/kg [6]: -5%; KE (Mus musculus): Toxic; KE [7]: 1.5; KE (P388 [8]): 1.3; KE (P388 [9]): 1.3; KE (P388 [10]): 1.3; ILS at 41 mg/kg (P388 [11]): 20%; ILS at 82 mg/kg (P388 [12]): 17%; KE (P388 [13]): 0.9; ILS at 164 mg/kg (P388 [14]): 26%; ILS at 20.5 mg/kg (P388 [15]): 17% |
| CCCSc1nc(COC(=O)NC)c(COC(=O)NC)n1C | 24 | 22 | 0.6 | -1.6 | 1.3 | 0.7 | 13 | 76 | -0.1 | -1.5 | -3.3 | 40 | 59 | 84 | -0.1 | 40 | IC50 (A549): 190 µM; IC50 (HT-29): 108 µM; IC50 [24]: 147 µM; IC50 [33]: 115 µM; IC50 (L1210 (Mus musculus)): 18 µM |
| CNC(=O)OCc1nc(SC(C)C)n(C)c1COC(=O)NC | 24 | 28 | 0.6 | -0.2 | 1.3 | 0.7 | 13 | 45 | 1 | 0.9 | -1.5 | 25 | 27 | 59 | 0.6 | 31 | – |
